Measurements as given in publication PMC5830699 (ACS Omega, 2018).
In brackets after ≈: the same amount, converted by molar mass. Several values for one entry are separate records, joined by “and”; a condition that tells them apart may be missing. Equal entries are not always repeated. Entries after “also recorded” stand apart in the source; their conditions may differ. Where two headings read alike, the source gives them in different places.

Columns and labels:
[1] = test system: Hydrogenivirga spp. MraY; format: biochemical; details: for IC50: read-out: MraY inhibition IC50
[2] = test system: C. difficile ATCC 43596; assay: microbe, parasite or virus in culture; format: cell-based, Clostridium difficile; details: for MIC: Clostridioides difficile, ATCC43596, read-out: C. difficile ATCC 43596 MIC
[3] = target: T1, E. coli WecA (Escherichia coli, UniProt P0AC78); assay: biochemical; format: biochemical
T1 sequence (P0AC78 1-367): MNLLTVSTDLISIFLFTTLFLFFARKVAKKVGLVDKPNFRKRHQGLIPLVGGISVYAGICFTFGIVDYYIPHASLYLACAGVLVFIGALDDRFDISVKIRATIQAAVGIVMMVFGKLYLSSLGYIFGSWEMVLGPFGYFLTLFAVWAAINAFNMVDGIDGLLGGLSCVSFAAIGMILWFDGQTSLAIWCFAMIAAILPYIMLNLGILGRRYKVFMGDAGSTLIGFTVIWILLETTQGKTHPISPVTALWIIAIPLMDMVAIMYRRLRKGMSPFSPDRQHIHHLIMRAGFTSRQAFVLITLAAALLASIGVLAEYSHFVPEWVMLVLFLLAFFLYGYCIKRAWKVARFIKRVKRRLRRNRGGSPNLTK

[4] = test system: all Gram-negative bacteria tested; format: cell-based
[5] = test system: Lactobacillus spp.; format: cell-based
[6] = test system: Vero cells; assay: Vero cell cytotoxicity; format: cell-based, African green monkey
How it was run: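 Vero cells (ATCC CCL-81) grown in flasks, then seeded into 96-well plates in Eagle's minimum essential medium with 10% FBS and penicillin–streptomycin. Test compound stock was 1 mg per 100 μL in PEG 300–water (1/1). Serial dilutions spanning 0.78–200 μg/mL were added, with known-toxicity control compounds on every plate. After incubation, cytotoxicity was read by MTT.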

[7] = test system: C. difficile (ATCC 43596) spores; assay: C. difficile spore viability / outgrowth assay; format: cell-based, Clostridium difficile; details: 24 h treatment, taurocholate agar
[8] = Water solubility; format: physicochemical
[9] = test system: sheep blood; assay: Hemolysis assay; format: cell-based; details: for IC50: read-out: hemolysis IC50, sheep blood
[10] = test system: Bacillus subtilis (ATCC 6051); assay: microbe, parasite or virus in culture; format: cell-based; details: ATCC6051, read-out: MIC Bacillus subtilis
[11] = target: T2, M. smegmatis WecA (Mycolicibacterium smegmatis, UniProt A0R211); assay: WecA inhibition assay; format: biochemical
T2 sequence (A0R211 1-406): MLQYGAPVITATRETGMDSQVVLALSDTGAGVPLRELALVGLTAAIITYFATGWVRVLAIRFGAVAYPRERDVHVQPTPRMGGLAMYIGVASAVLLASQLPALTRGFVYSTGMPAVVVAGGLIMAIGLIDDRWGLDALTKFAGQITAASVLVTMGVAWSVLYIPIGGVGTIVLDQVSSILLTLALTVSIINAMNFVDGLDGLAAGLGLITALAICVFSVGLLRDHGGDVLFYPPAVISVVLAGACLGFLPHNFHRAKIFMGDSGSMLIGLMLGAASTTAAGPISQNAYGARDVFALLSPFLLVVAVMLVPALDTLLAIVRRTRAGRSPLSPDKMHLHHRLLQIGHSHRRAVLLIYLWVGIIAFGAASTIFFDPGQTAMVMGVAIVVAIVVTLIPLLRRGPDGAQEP

[12] = test system: Clostridium perfringens (ATCC 13124); assay: microbe, parasite or virus in culture; format: cell-based; details: ATCC13124, read-out: MIC Clostridium perfringens
[13] = test system: Staphylococcus pneumoniae; format: cell-based
[14] = test system: Staphylococcus aureus; format: cell-based
[15] = test system: C. difficile spore outgrowth; details: high concentrations; cited from earlier work
[16] = test system: vegetative C. difficile; details: cited from earlier work
[17] = target: T3, M. jannaschii AglH (Methanocaldococcus jannaschii, UniProt Q58513); assay: AglH counterselection assay; format: biochemical; details: read-out: AglH inhibition IC50, M. jannaschii AglH
T3 sequence (Q58513 1-301): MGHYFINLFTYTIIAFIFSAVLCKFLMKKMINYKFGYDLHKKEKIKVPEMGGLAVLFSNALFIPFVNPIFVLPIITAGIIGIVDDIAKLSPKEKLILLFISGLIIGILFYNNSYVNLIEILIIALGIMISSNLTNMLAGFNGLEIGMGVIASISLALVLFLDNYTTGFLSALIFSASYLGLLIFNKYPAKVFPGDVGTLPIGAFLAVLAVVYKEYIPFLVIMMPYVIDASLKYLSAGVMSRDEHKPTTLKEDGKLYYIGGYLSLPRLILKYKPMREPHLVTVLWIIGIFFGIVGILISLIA

For `CN(CCCN)[C@H](C(=O)O)[C@@H](O[C@@H]1O[C@H](CN)[C@@H](O)[C@H]1O)[C@H]1O[C@@H](n2ccc(=O)[nH]c2=O)C(O)C1O` (stereo partly drawn) [compound 5, FR-900493-5′R,6′S-Diastereomer], the IC50 [1] was > 100 µM and the MIC [2] was > 25 µg/mL.
For `CN(CCCN)[C@@H](C(=O)O)[C@@H](O[C@@H]1O[C@H](CN)[C@@H](O)[C@H]1O)[C@H]1O[C@@H](n2ccc(=O)[nH]c2=O)C(O)C1O` (stereo partly drawn) [compound 6, FR-900493-5′R, 6′R-Diastereomer], the IC50 [1] was > 100 µM and the MIC [2] was > 25 µg/mL.
For `CN(CCCN)[C@H](C(N)=O)[C@H](O[C@@H]1O[C@H](CN)[C@@H](O)[C@H]1O)[C@H]1O[C@@H](n2ccc(=O)[nH]c2=O)C(O)C1O` (some centres unmarked) [compound 7, FR-900493-Amide], the “WecA inhibitory activity (in words)” value [3] was “equal to that of 1”, the “MraY inhibitory activity (in words)” value [1] was “equal to that of 1” and the IC50 [1] was 25 ± 9.67 µM. The MIC [2] was > 25 µg/mL.
For `NCCCN[C@H](C(N)=O)[C@H](O[C@@H]1O[C@H](CN)[C@@H](O)[C@H]1O)[C@H]1O[C@@H](n2ccc(=O)[nH]c2=O)C(O)C1O` (some centres unmarked) [compound 8, De N-Methyl FR-900493], the IC50 [3] was > 100 µM, the “WecA inhibitory activity (in words)” value [3] was “completely lost” and the “MraY inhibitory activity (in words)” value [1] was “completely lost”. The IC50 [1] was > 100 µM and the MIC [2] was > 25 µg/mL.
In the case of `NC[C@H]1O[C@@H](O[C@@H]([C@H](NCCCC(=O)NCc2ccc(N3CCC(Oc4ccc(OC(F)(F)F)cc4)CC3)cc2)C(N)=O)[C@H]2O[C@@H](n3ccc(=O)[nH]c3=O)C(O)C2O)[C@H](O)[C@@H]1O` (some centres unmarked) [compound 11], the “growth inhibition of all Gram-negative bacteria tested” value [4] is reported as > 25.0 µg/mL, the “growth inhibition of Lactobacillus spp.” value [5] is reported as > 25.0 µg/mL and the IC50 ([6]; Chlorocebus sabaeus, Vero, read-out: Vero cells IC50, cytotoxicity, MTT) is reported as 65 ± 4.65 µM. The “cytotoxicity against Vero cells of 11 relative to 10” value ([6]; less cytotoxic than 10) was “approximately 8 times”, the “outgrowth of C. difficile spores (in words)” value (shortened to “outgrowth … (in words)”) ([7]; 2× MIC) was “prevented the outgrowth; also recorded: inhibited the outgrowth” and the “water solubility of 11 relative to 10” value ([8]; greater than 10) was 200 times. The solubility ([8]; water) was 22 mg/mL (≈ 24900 µM), the “induction of hemolysis (in words)” value ([9]; at 100 μM concentration) was “does not induce hemolysis” and the IC50 ([9]; listed as UT-17460 (11)) was 206 ± 4.33 µM. The MIC [10] was 1.6 µg/mL (≈ 1.81 µM), the IC50 [11] was 0.25 µM and the “C. difficile ATCC 43596 MIC” value [2] was 3.25 ± 4.40 µg/mL. The “anti-C. difficile activity in library screen” value [2] was “displayed anti-C. difficile activity”, the MIC [2] was 3.25 µg/mL (≈ 3.69 µM) and the MIC [12] was 3.1 µg/mL (≈ 3.52 µM). For the same compound, the “growth inhibition of Staphylococcus pneumoniae” value [13] was > 25.0 µg/mL and the “growth inhibition of Staphylococcus aureus” value [14] was > 25.0 µg/mL.
In the case of `CN(CCCC(=O)NCc1ccc(N2CCC(Oc3ccc(OC(F)(F)F)cc3)CC2)cc1)[C@H](C(N)=O)[C@H](O[C@@H]1O[C@H](CN)[C@@H](O)[C@H]1O)[C@H]1O[C@@H](n2ccc(=O)[nH]c2=O)C(O)C1O` (some centres unmarked) [compound 12], the “MraY inhibitory activity relative to FR-900493 (1)” value [1] is reported as > 3 fold, the “anti-C. difficile activity in library screen” value [2] is reported as “displayed anti-C. difficile activity” and the MIC [2] is reported as 50 ± 5.81 µg/mL (≈ 55.8 µM).
For `CCc1c(Cl)c(O)c(Cl)c(O)c1C(=O)O[C@H]1[C@H](O)[C@H](OC)[C@H](OC/C2=C\C=C\C[C@H](O)/C(C)=C/[C@H](CC)[C@@H](O[C@@H]3OC(C)(C)[C@@H](OC(=O)C(C)C)[C@H](O)[C@@H]3O)/C(C)=C/C(C)=C/C[C@@H]([C@@H](C)O)OC2=O)O[C@@H]1C` [fidaxomicin], the “concentration inhibiting C. difficile spore outgrowth” value [15] is listed as 4.0 to 14 µg/mL and the MIC90 [16] is listed as 0.5 µg/mL (≈ 0.473 µM).
With `CC(=O)NC[C@H]1CN(c2ccc(N3CCOCC3)c(F)c2)C(=O)O1` [linezolid] the “outgrowth … (in words)” value ([7]; 5× MIC) was “did not inhibit the spore outgrowth”.
For `Cc1ncc([N+](=O)[O-])n1CCO` [metronidazole], the “outgrowth … (in words)” value ([7]; 5× MIC) was “did not inhibit the spore outgrowth”.
For `CN[C@H](CC(C)C)C(=O)N[C@H]1C(=O)N[C@@H](CC(N)=O)C(=O)N[C@H]2C(=O)N[C@H]3C(=O)N[C@H](C(=O)N[C@H](C(=O)O)c4cc(O)cc(O)c4-c4cc3ccc4O)[C@H](O)c3ccc(c(Cl)c3)Oc3cc2cc(c3O[C@@H]2O[C@H](CO)[C@@H](O)[C@H](O)[C@H]2O[C@H]2C[C@](C)(N)[C@H](O)[C@H](C)O2)Oc2ccc(cc2Cl)[C@H]1O` [vancomycin, reference compound], the “outgrowth … (in words)” value ([7]; 5× MIC) was “did not inhibit the spore outgrowth”, the IC50 [3] was > 50 µM and the IC50 [1] was > 50 µM. For the same compound, the MIC [2] was 2.5 µg/mL (≈ 1.73 µM).
In the case of tunicamycin [reference compound], the IC50 [17] is reported as 13.3 ± 8.1 µM, the IC50 [9] is reported as 15 ± 7.83 µM and the “C. difficile ATCC 43596 MIC” value [2] is reported as >25.0 µg/mL and >50.0 µg/mL.
